Results from ChEMBL document CHEMBL1137715, “A facile synthesis of alpha,alpha'-(EE)-bis(benzylidene)-cycloalkanones and their antitubercular evaluations” (2009).
Converted amounts (≈) assume the structure as drawn. The source made the active and inactive calls. The rule behind the calls is not given here.

Key:
Pseudomonas aeruginosa = assay: Antimicrobial activity against Pseudomonas aeruginosa ATCC BAA-427 after 24 hrs by standard microbroth dilution technique; format: functional, organism-based
Klebsiella pneumoniae = assay: Antimicrobial activity against Klebsiella pneumoniae ATCC 27736 after 24 hrs by standard microbroth dilution technique; format: functional, organism-based
Staphylococcus aureus = assay: Antimicrobial activity against Staphylococcus aureus ATCC 25923 after 24 hrs by standard microbroth dilution technique; format: functional, organism-based
Candida parapsilosis = assay: Antimicrobial activity against Candida parapsilosis ATCC 22019 after 48 hrs by standard microbroth dilution technique; format: functional; conditions: Lodderomyces parapsilosis, ATCC 22019, 48 h
Escherichia coli = assay: Antimicrobial activity against Escherichia coli ATCC 9637 after 24 hrs by standard microbroth dilution technique; format: functional, organism-based
Cryptococcus neoformans = assay: Antimicrobial activity against Cryptococcus neoformans after 72 hrs by standard microbroth dilution technique; format: functional
Candida albicans = assay: Antimicrobial activity against Candida albicans ATCC 1405B after 48 hrs by standard microbroth dilution technique; format: functional
[1] = tested on: Mycobacterium tuberculosis; assay: Antitubercular activity against Mycobacterium tuberculosis H37Rv after 24 hrs by agar microdilution method; format: functional
Summary of the method: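 Agar microdilution on M. tuberculosis H37Rv. Two-fold compound dilutions were made in 7H10 agar with OADC. Inoculum came from L–J medium, harvested in 0.85% saline with 0.05% Tween-80. Slants were held 24 h at 37 °C, then streaked with 5×10^4 bacilli per tube and incubated at 37 °C for 30 days. MIC was the concentration giving complete colony inhibition versus medium-only control.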

[2] = tested on: Mycobacterium tuberculosis; assay: Antitubercular activity against Mycobacterium tuberculosis H37Ra after 5 days by microplate alamar blue assay; format: functional; conditions: 120 h
Summary of the method: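 Microplate Alamar Blue assay on M. tuberculosis H37Ra. A log-phase culture was diluted to a final OD550 nm of 0.05 in Sauton's medium. Test compounds in DMSO were dispensed into 96-well plates, with two-fold dilutions in the initial screen.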

Aspergillus fumigatus = assay: Antimicrobial activity against Aspergillus fumigatus after 72 hrs by standard microbroth dilution technique; format: functional
[3] = tested on: Trichophyton mentagrophytes; assay: Antimicrobial activity against Trichophyton mentagrophytes after 96 hrs by standard microbroth dilution technique; format: functional
Sporothrix schenckii = assay: Antimicrobial activity against Sporothrix schenckii after 72 hrs by standard microbroth dilution technique; format: functional

## O=[N+]([O-])c1ccc(/C=C2\CCC/C(=C\c3ccc([N+](=O)[O-])cc3)C2O)cc1
Pseudomonas aeruginosa
  Activity: inactive
Klebsiella pneumoniae
  Activity: inactive
Staphylococcus aureus
  Activity: inactive
Candida parapsilosis
  MIC: > 50 µg/mL
Escherichia coli
  Activity: inactive
Cryptococcus neoformans
  MIC: > 50 µg/mL
Candida albicans
  MIC: > 50 µg/mL
[1]
  MIC: > 12.5 µg/mL
[2]
  MIC: > 12.5 µg/mL
Aspergillus fumigatus
  MIC: > 50 µg/mL

## COc1ccc(/C=C2\CCC/C(=C\c3ccc(OC)c(OC)c3)C2=O)cc1OC
Pseudomonas aeruginosa
  Activity: inactive
Klebsiella pneumoniae
  Activity: inactive
Staphylococcus aureus
  Activity: inactive
Candida parapsilosis
  MIC: > 50 µg/mL
Escherichia coli
  Activity: inactive
Cryptococcus neoformans
  MIC: > 50 µg/mL
Candida albicans
  MIC: > 50 µg/mL
[1]
  MIC: > 12.5 µg/mL
[2]
  MIC: > 12.5 µg/mL
Aspergillus fumigatus
  MIC: > 50 µg/mL

## O=C1/C(=C/c2ccco2)CCC/C1=C\c1ccco1
Pseudomonas aeruginosa
  Activity: inactive
Klebsiella pneumoniae
  Activity: inactive
Staphylococcus aureus
  Activity: inactive
Candida parapsilosis
  MIC: > 50 µg/mL
Escherichia coli
  Activity: inactive
Cryptococcus neoformans
  MIC: > 50 µg/mL
Candida albicans
  MIC: > 50 µg/mL
[1]
  MIC: > 12.5 µg/mL
[2]
  MIC: > 12.5 µg/mL
Aspergillus fumigatus
  MIC: > 50 µg/mL

## O=C1CCCCC1C(O)c1cccc([N+](=O)[O-])c1 (stereo not given)
Pseudomonas aeruginosa
  Activity: inactive
Klebsiella pneumoniae
  Activity: inactive
Staphylococcus aureus
  Activity: inactive
Candida parapsilosis
  MIC: > 50 µg/mL
Escherichia coli
  Activity: inactive
Cryptococcus neoformans
  MIC: > 50 µg/mL
Candida albicans
  MIC: > 50 µg/mL
[1]
  MIC: 12.5 µg/mL (≈ 50.1 µM)
[2]
  MIC: > 12.5 µg/mL
Aspergillus fumigatus
  MIC: > 50 µg/mL

## O=C1CCCCC1C(O)c1ccc([N+](=O)[O-])cc1 (stereo not given)
Pseudomonas aeruginosa
  Activity: inactive
Klebsiella pneumoniae
  Activity: inactive
Staphylococcus aureus
  Activity: inactive
Candida parapsilosis
  MIC: > 50 µg/mL
Escherichia coli
  Activity: inactive
Cryptococcus neoformans
  MIC: > 50 µg/mL
Candida albicans
  MIC: > 50 µg/mL
[1]
  MIC: 12.5 µg/mL (≈ 50.1 µM)
[2]
  MIC: > 12.5 µg/mL
Aspergillus fumigatus
  MIC: > 50 µg/mL

## CC[C@@H](CO)NCCN[C@@H](CC)CO [ETHAMBUTOL]
[1]
  MIC: 3.25 µg/mL (≈ 15.9 µM)

## O=C1/C(=C/c2ccc(Cl)cc2)CCCC/C1=C\c1ccc(Cl)cc1
Pseudomonas aeruginosa
  Activity: inactive
Klebsiella pneumoniae
  Activity: inactive
Staphylococcus aureus
  Activity: inactive
Candida parapsilosis
  MIC: > 50 µg/mL
Escherichia coli
  Activity: inactive
Cryptococcus neoformans
  MIC: > 50 µg/mL
Candida albicans
  MIC: > 50 µg/mL
[1]
  MIC: > 12.5 µg/mL
[2]
  MIC: > 12.5 µg/mL
Aspergillus fumigatus
  MIC: > 50 µg/mL

## O=C1/C(=C/c2ccccc2)CCC/C1=C\c1ccccc1 [2,6-DIBENZYLIDENECYCLOHEXANONE]
Pseudomonas aeruginosa
  Activity: inactive
Klebsiella pneumoniae
  Activity: inactive
Staphylococcus aureus
  Activity: inactive
Candida parapsilosis
  MIC: > 50 µg/mL
Escherichia coli
  Activity: inactive
Cryptococcus neoformans
  MIC: > 50 µg/mL
Candida albicans
  MIC: > 50 µg/mL
[1]
  MIC: 6.25 µg/mL (≈ 22.8 µM)
[2]
  MIC: > 12.5 µg/mL
Aspergillus fumigatus
  MIC: > 50 µg/mL

## O=C1/C(=C/c2ccc(Br)cc2)CCCC/C1=C\c1ccc(Br)cc1
Pseudomonas aeruginosa
  Activity: inactive
Klebsiella pneumoniae
  Activity: inactive
Staphylococcus aureus
  Activity: inactive
Candida parapsilosis
  MIC: > 50 µg/mL
Escherichia coli
  Activity: inactive
Cryptococcus neoformans
  MIC: > 50 µg/mL
Candida albicans
  MIC: > 50 µg/mL
[1]
  MIC: > 12.5 µg/mL
[2]
  MIC: > 12.5 µg/mL
Aspergillus fumigatus
  MIC: > 50 µg/mL

## O=C1/C(=C/c2ccc([N+](=O)[O-])cc2)CCC/C1=C\c1ccc([N+](=O)[O-])cc1
Pseudomonas aeruginosa
  Activity: inactive
Klebsiella pneumoniae
  Activity: inactive
Staphylococcus aureus
  Activity: inactive
Candida parapsilosis
  MIC: > 50 µg/mL
Escherichia coli
  Activity: inactive
Cryptococcus neoformans
  MIC: > 50 µg/mL
Candida albicans
  MIC: > 50 µg/mL
[1]
  MIC: 12.5 µg/mL (≈ 34.3 µM)
[2]
  MIC: 3.12 µg/mL (≈ 8.56 µM)
Aspergillus fumigatus
  MIC: > 50 µg/mL

## O=C1CCCCC1C(O)c1ccc(Br)cc1 (stereo not given)
Pseudomonas aeruginosa
  Activity: inactive
Klebsiella pneumoniae
  Activity: inactive
Staphylococcus aureus
  Activity: inactive
Candida parapsilosis
  MIC: > 50 µg/mL
Escherichia coli
  Activity: inactive
Cryptococcus neoformans
  MIC: > 50 µg/mL
Candida albicans
  MIC: > 50 µg/mL
[1]
  MIC: 12.5 µg/mL (≈ 44.1 µM)
[2]
  MIC: > 12.5 µg/mL
Aspergillus fumigatus
  MIC: > 50 µg/mL

## O=C1/C(=C/c2ccc(Cl)cc2)CCC/C1=C\c1ccc(Cl)cc1
Pseudomonas aeruginosa
  Activity: inactive
Klebsiella pneumoniae
  Activity: inactive
Staphylococcus aureus
  Activity: inactive
Candida parapsilosis
  MIC: > 50 µg/mL
Escherichia coli
  Activity: inactive
Cryptococcus neoformans
  MIC: > 50 µg/mL
Candida albicans
  MIC: > 50 µg/mL
[1]
  MIC: > 12.5 µg/mL
[2]
  MIC: > 12.5 µg/mL
Aspergillus fumigatus
  MIC: > 50 µg/mL

## O=C1CCCCC1C(O)c1ccccc1[N+](=O)[O-] (stereo not given)
Pseudomonas aeruginosa
  Activity: inactive
Klebsiella pneumoniae
  Activity: inactive
Staphylococcus aureus
  Activity: inactive
Candida parapsilosis
  MIC: > 50 µg/mL
Escherichia coli
  Activity: inactive
Cryptococcus neoformans
  MIC: > 50 µg/mL
Candida albicans
  MIC: > 50 µg/mL
[1]
  MIC: > 12.5 µg/mL
[2]
  MIC: > 12.5 µg/mL
Aspergillus fumigatus
  MIC: > 50 µg/mL

## NNC(=O)c1ccncc1 [ISONIAZID]
[1]
  MIC: 0.75 µg/mL (≈ 5.47 µM)

## O=C1/C(=C/c2ccc(F)cc2)CCC/C1=C\c1ccc(F)cc1
Pseudomonas aeruginosa
  Activity: inactive
Klebsiella pneumoniae
  Activity: inactive
Staphylococcus aureus
  Activity: inactive
Candida parapsilosis
  MIC: > 50 µg/mL
Escherichia coli
  Activity: inactive
Cryptococcus neoformans
  MIC: > 50 µg/mL
Candida albicans
  MIC: > 50 µg/mL
[1]
  MIC: > 12.5 µg/mL
[2]
  MIC: 12.5 µg/mL (≈ 40.3 µM)
Aspergillus fumigatus
  MIC: > 50 µg/mL

## O=C1/C(=C/c2ccc(Br)cc2)CCC/C1=C\c1ccc(Br)cc1
Pseudomonas aeruginosa
  Activity: inactive
Klebsiella pneumoniae
  Activity: inactive
Staphylococcus aureus
  Activity: inactive
[3]
  MIC: 12.5 µg/mL (≈ 28.9 µM)
Escherichia coli
  Activity: inactive
[1]
  MIC: 12.5 µg/mL (≈ 28.9 µM)
Sporothrix schenckii
  MIC: 25 µg/mL (≈ 57.8 µM)
[2]
  MIC: 1.56 µg/mL (≈ 3.61 µM)

## COc1cc(/C=C2\CCC/C(=C\c3cc(OC)c(OC)c(OC)c3)C2=O)cc(OC)c1OC
Pseudomonas aeruginosa
  Activity: inactive
Klebsiella pneumoniae
  Activity: inactive
Staphylococcus aureus
  Activity: inactive
Candida parapsilosis
  MIC: > 50 µg/mL
Escherichia coli
  Activity: inactive
Cryptococcus neoformans
  MIC: > 50 µg/mL
Candida albicans
  MIC: > 50 µg/mL
[1]
  MIC: > 12.5 µg/mL
[2]
  MIC: > 12.5 µg/mL
Aspergillus fumigatus
  MIC: > 50 µg/mL

## O=C1/C(=C/c2ccc3ccccc3c2)CCC/C1=C\c1ccc2ccccc2c1
Pseudomonas aeruginosa
  Activity: inactive
Klebsiella pneumoniae
  Activity: inactive
Staphylococcus aureus
  Activity: inactive
Candida parapsilosis
  MIC: > 50 µg/mL
Escherichia coli
  Activity: inactive
Cryptococcus neoformans
  MIC: > 50 µg/mL
Candida albicans
  MIC: > 50 µg/mL
[1]
  MIC: > 12.5 µg/mL
[2]
  MIC: > 12.5 µg/mL
Aspergillus fumigatus
  MIC: > 50 µg/mL

## COc1ccc(/C=C2\CCCC/C(=C\c3ccc(OC)cc3)C2=O)cc1
Pseudomonas aeruginosa
  Activity: inactive
Klebsiella pneumoniae
  Activity: inactive
Staphylococcus aureus
  Activity: inactive
Candida parapsilosis
  MIC: > 50 µg/mL
Escherichia coli
  Activity: inactive
Cryptococcus neoformans
  MIC: > 50 µg/mL
Candida albicans
  MIC: > 50 µg/mL
[1]
  MIC: > 12.5 µg/mL
[2]
  MIC: 6.25 µg/mL (≈ 17.9 µM)
Aspergillus fumigatus
  MIC: > 50 µg/mL

## COc1ccc(/C=C2\CCCC/C(=C\c3ccc(OC)c(OC)c3)C2=O)cc1OC
Pseudomonas aeruginosa
  Activity: inactive
Klebsiella pneumoniae
  Activity: inactive
Staphylococcus aureus
  Activity: inactive
Candida parapsilosis
  MIC: > 50 µg/mL
Escherichia coli
  Activity: inactive
Cryptococcus neoformans
  MIC: > 50 µg/mL
Candida albicans
  MIC: > 50 µg/mL
[1]
  MIC: > 12.5 µg/mL
[2]
  MIC: > 12.5 µg/mL
Aspergillus fumigatus
  MIC: > 50 µg/mL

## COc1ccc(/C=C2\CC/C(=C\c3ccc(OC)c(OC)c3)C2=O)cc1OC
Pseudomonas aeruginosa
  Activity: inactive
Klebsiella pneumoniae
  Activity: inactive
Staphylococcus aureus
  Activity: inactive
Candida parapsilosis
  MIC: > 50 µg/mL
Escherichia coli
  Activity: inactive
Cryptococcus neoformans
  MIC: > 50 µg/mL
Candida albicans
  MIC: > 50 µg/mL
[1]
  MIC: > 12.5 µg/mL
[2]
  MIC: > 12.5 µg/mL
Aspergillus fumigatus
  MIC: > 50 µg/mL

## O=C1/C(=C/c2ccc(OCc3ccccc3)cc2)CCC/C1=C\c1ccc(OCc2ccccc2)cc1
Pseudomonas aeruginosa
  Activity: inactive
Klebsiella pneumoniae
  Activity: inactive
Staphylococcus aureus
  Activity: inactive
Candida parapsilosis
  MIC: > 50 µg/mL
Escherichia coli
  Activity: inactive
Cryptococcus neoformans
  MIC: > 50 µg/mL
Candida albicans
  MIC: > 50 µg/mL
[1]
  MIC: > 12.5 µg/mL
[2]
  MIC: > 12.5 µg/mL
Aspergillus fumigatus
  MIC: > 50 µg/mL

## OC1/C(=C/c2ccc(Br)cc2)CCC/C1=C\c1ccc(Br)cc1 (stereo not given)
Pseudomonas aeruginosa
  Activity: inactive
Klebsiella pneumoniae
  Activity: inactive
Staphylococcus aureus
  Activity: inactive
Candida parapsilosis
  MIC: > 50 µg/mL
Escherichia coli
  Activity: inactive
Cryptococcus neoformans
  MIC: > 50 µg/mL
Candida albicans
  MIC: > 50 µg/mL
[1]
  MIC: 12.5 µg/mL (≈ 28.8 µM)
[2]
  MIC: > 12.5 µg/mL
Aspergillus fumigatus
  MIC: > 50 µg/mL
